Results published in ChEMBL document CHEMBL3632584, “Further Optimization and Evaluation of Bioavailable, Mixed-Efficacy μ-Opioid Receptor (MOR) Agonists/δ-Opioid Receptor (DOR) Antagonists: Balancing MOR and DOR Affinities” (J Med Chem, 2015).
Active and inactive are the calls of the source.

What was measured:
Mus musculus [1] = assay: Antinociceptive activity in C57BL/6 mouse assessed as time duration of action at 10 mg/kg, ip measured after 30 mins by warm water tail withdrawal assay; format: functional
Outline: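 Male C57BL/6 mice given a single 10 mg/kg ip dose. Tail withdrawal from 50 °C water, 20 s cutoff, measured at varying times after dosing to follow duration of action. n=6.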

Rattus norvegicus = species on record: Rattus norvegicus; assay: Selectivity ratio, ratio of Ki for rat delta-opioid receptor to Ki for rat mu-opioid receptor
Outline: (§1)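 Competition for 0.2 nM [3H]diprenorphine in membranes (20 µg protein) from C6 cells with rat MOR or DOR, or CHO cells with human KOR. 50 mM Tris-HCl pH 7.4, 1 h at room temperature, then GF/C filtration, five buffer washes, scintillation counting. Nonspecific binding set with 10 µM naloxone. Ki from logistic fit. Mean ± S.E.M., ≥3 assays in duplicate. DOR/MOR ratio taken from the Ki values.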

[2] = biological target: T1, Delta-type opioid receptor (Rattus norvegicus, UniProt P33533); assay: Agonist activity at rat delta-opioid receptor expressed in C6 cell membrane assessed as [35S]GTPgammaS binding for 1 hr by liquid scintillation counting analysis; format: functional, cell membranes
Mu-type opioid receptor [3] = biological target: T2, Mu-type opioid receptor (Rattus norvegicus, UniProt P33535); assay: Displacement of [3H]diprenorphine from rat mu-opioid receptor expressed in C6 cell membrane for 1 hr by liquid scintillation counting analysis; format: cell membranes
Mus musculus [4] = assay: Antinociceptive activity in C57BL/6 mouse assessed as tail withdrawal latency upto 10 mg/kg, ip measured after 30 mins by warm water tail withdrawal assay; format: functional, organism-based
[5] = biological target: T3, Kappa-type opioid receptor (Homo sapiens, UniProt P41145); assay: Agonist activity at human kappa-opioid receptor expressed in CHO cell membrane assessed as [35S]GTPgammaS binding for 1 hr by liquid scintillation counting analysis; format: functional, cell membranes
[6] = biological target: Mu-type opioid receptor (Rattus norvegicus) (UniProt P33535); assay: Agonist activity at rat mu-opioid receptor expressed in C6 cell membrane assessed as [35S]GTPgammaS binding for 1 hr by liquid scintillation counting analysis relative to 10 uM DAMGO; format: functional, cell membranes
[7] = biological target: T1, Delta-type opioid receptor; assay: Displacement of [3H]diprenorphine from rat delta-opioid receptor expressed in C6 cell membrane for 1 hr by liquid scintillation counting analysis; format: cell membranes
[8] = biological target: Delta-type opioid receptor (Rattus norvegicus) (UniProt P33533); assay: Agonist activity at rat delta-opioid receptor expressed in C6 cell membrane assessed as [35S]GTPgammaS binding for 1 hr by liquid scintillation counting analysis relative to 10 uM DPDPE; format: functional, cell membranes
Mu-type opioid receptor [9] = biological target: T2, Mu-type opioid receptor; assay: Agonist activity at rat mu-opioid receptor expressed in C6 cell membrane assessed as [35S]GTPgammaS binding for 1 hr by liquid scintillation counting analysis; format: functional, cell membranes
[10] = biological target: T3, Kappa-type opioid receptor; assay: Displacement of [3H]diprenorphine from human kappa-opioid receptor expressed in CHO cell membrane for 1 hr by liquid scintillation counting analysis; format: cell membranes; outline: as §1
[11] = biological target: T3, Kappa-type opioid receptor; assay: Agonist activity at human kappa-opioid receptor expressed in CHO cell membrane assessed as [35S]GTPgammaS binding for 1 hr by liquid scintillation counting analysis relative to 10 uM U69593; format: functional, cell membranes
Plasma = assay: Stability in C57BL/6 mouse plasma after 30 mins; format: ADME, cell-free; conditions: 0.5 h
Mus musculus [12] = assay: Antinociceptive activity in C57BL/6 mouse assessed as tail withdrawal latency time at 10 mg/kg, ip measured after 30 mins by warm water tail withdrawal assay; format: functional
Mus musculus [13] = assay: Antinociceptive activity in ip dosed C57BL/6 mouse assessed as tail withdrawal latency measured 30 mins after drug challenge by warm water tail withdrawal assay; format: functional; conditions: for ED50: C57BL/6, Tail, 0.5 h
Mus musculus [14] = assay: Antinociceptive activity in ip dosed C57BL/6 mouse assessed as tail withdrawal latency pretreated with 1 mg/kg naltrexone for 30 mins measured 30 mins after drug challenge by warm water tail withdrawal assay; format: functional; conditions: C57BL/6, Tail
Outline: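 Male C57BL/6 mice pretreated ip with 1 mg/kg naltrexone or saline 30 min before cumulative ip dosing to 3.2, 10 and 32 mg/kg. Tail withdrawal latency from 50 °C water, 20 s cutoff, read 30 min after each dose. ED50 from the dose-response.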

T1 sequence (P33533 whole entry): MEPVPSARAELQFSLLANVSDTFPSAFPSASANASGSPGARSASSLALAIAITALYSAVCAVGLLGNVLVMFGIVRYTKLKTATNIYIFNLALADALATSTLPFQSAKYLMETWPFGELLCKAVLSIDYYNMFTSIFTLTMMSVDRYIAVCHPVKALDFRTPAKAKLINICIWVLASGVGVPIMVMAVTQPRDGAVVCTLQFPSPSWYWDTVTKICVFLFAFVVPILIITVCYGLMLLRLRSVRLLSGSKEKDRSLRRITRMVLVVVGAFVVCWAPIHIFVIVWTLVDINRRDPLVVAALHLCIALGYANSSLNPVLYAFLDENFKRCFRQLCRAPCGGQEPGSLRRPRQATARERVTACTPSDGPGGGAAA
Sequence of Delta-type opioid receptor (Rattus norvegicus) (P33533 whole entry): as above
T3 sequence (P41145 whole entry): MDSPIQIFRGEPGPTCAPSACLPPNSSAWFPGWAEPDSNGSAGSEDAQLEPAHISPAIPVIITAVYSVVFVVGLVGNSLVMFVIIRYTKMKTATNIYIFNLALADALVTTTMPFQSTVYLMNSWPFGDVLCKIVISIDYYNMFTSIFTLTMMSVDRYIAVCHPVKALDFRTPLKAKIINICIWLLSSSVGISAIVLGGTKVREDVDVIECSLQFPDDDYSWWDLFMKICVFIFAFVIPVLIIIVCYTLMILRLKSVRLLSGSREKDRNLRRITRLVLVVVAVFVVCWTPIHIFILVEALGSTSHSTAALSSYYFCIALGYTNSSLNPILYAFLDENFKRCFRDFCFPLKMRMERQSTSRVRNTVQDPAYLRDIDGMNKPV
Sequence of Mu-type opioid receptor (Rattus norvegicus) (P33535 whole entry): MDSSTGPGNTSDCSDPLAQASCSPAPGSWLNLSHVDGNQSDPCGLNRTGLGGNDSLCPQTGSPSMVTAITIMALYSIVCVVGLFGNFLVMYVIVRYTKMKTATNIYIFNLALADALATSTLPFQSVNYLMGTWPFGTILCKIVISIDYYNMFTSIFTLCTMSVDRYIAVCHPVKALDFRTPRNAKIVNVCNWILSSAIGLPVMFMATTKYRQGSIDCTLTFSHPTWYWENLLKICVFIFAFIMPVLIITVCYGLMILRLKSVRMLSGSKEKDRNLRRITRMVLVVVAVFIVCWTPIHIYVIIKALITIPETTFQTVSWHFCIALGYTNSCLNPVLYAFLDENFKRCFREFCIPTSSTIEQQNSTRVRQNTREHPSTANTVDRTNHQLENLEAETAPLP
T2 sequence (P33535 whole entry): as above

| Structure (SMILES) | Time (Mus musculus [1]) [h] | Ratio Ki (Rattus norvegicus) | EC50 ([2]; c6) | Ki (Mu-type opioid receptor [3]) [nM] | Activity (Mus musculus [4]) | EC50 ([5]; cho) | Activity [6] | Ki [7] [nM] | Activity [8] | EC50 (Mu-type opioid receptor [9]; read-out: EC50) [nM] | Ki [10] [nM] | Activity [11] | Stability (Plasma) | EC50 ([5]; read-out: EC50) [nM] | EC50 ([2]; read-out: EC50) [nM] | Time (Mus musculus [12]) [s] | ED50 (Mus musculus [13]) [mg/kg] | Activity (Mus musculus [13]) | ED50 (Mus musculus [14]) [mg/kg] | EC50 (Mu-type opioid receptor [9]; c6) |
| --- | --- | --- | --- | --- | --- | --- | --- | --- | --- | --- | --- | --- | --- | --- | --- | --- | --- | --- | --- | --- |
| Cc1cc(O)cc(C)c1C[C@H](N)C(=O)N[C@@H]1CCNc2ccc(Cc3ccccc3)cc21 | >1 |  |  |  |  |  |  |  |  |  |  |  |  |  |  |  |  |  |  |  |
| Cc1cc(O)cc(C)c1C[C@H](N)C(=O)N[C@@H]1CCCc2ccc(Cc3cccc4ccccc34)cc21 |  | 13 | Not Active | 0.39 | inactive | Not Active | 58% | 5 | inactive | 14 | 63 | inactive |  |  |  |  |  |  |  |  |
| CC(=O)N1CC[C@@H](NC(=O)[C@@H](N)Cc2c(C)cc(O)cc2C)c2cc(Cc3cccc4ccccc34)ccc21 |  | 22 | Not Active | 0.06 | inactive | Not Active | 70% | 1.3 | inactive | 0.48 | 4.3 | inactive | Stable |  |  |  |  |  |  |  |
| Cc1cc(O)cc(C)c1C[C@H](N)C(=O)N[C@@H]1CCNc2ccc(CC3CCc4ccccc43)cc21 (mixture of isomers) |  |  | Not Active | 0.05 |  |  | 16% | 6.8 |  | 9 | 19 | 52% |  | 180 |  |  |  |  |  |  |
| CC(=O)N1CC[C@@H](NC(=O)[C@@H](N)Cc2c(C)cc(O)cc2C)c2cc(CC3CCCCC3)ccc21 |  | 11 |  | 0.03 | inactive |  | 70% | 0.32 | 26% | 0.61 | 8.4 | 33% |  | 240 | 14 |  |  |  |  |  |
| Cc1cc(O)cc(C)c1C[C@H](N)C(=O)N[C@@H]1CCNc2ccc(CC3CCCCC3)cc21 |  | 79 | Not Active | 0.043 | inactive |  | 57% | 3.4 | inactive | 2.6 | 6.2 | 36% |  | 97 |  |  |  |  |  |  |
| Cc1cc(O)cc(C)c1C[C@H](N)C(=O)N[C@@H]1CCNc2ccc(Cc3ccc4ccccc4c3)cc21 |  |  |  |  |  |  | 96% |  | inactive |  |  | inactive |  |  |  | 10 |  |  |  |  |
| Cc1cc(O)cc(C)c1C[C@H](N)C(=O)N[C@@H]1CCCc2ccc(Cc3ccc4ccccc4c3)cc21 |  |  | Not Active | 0.06 | inactive | Not Active | 72% | 12 |  | 4.4 | 92 |  |  |  |  |  |  |  |  |  |
| CC(=O)N1CC[C@@H](NC(=O)[C@@H](N)Cc2c(C)cc(O)cc2C)c2cc(CC3Cc4ccccc4C3)ccc21 |  | 9 | Not Active | 0.05 |  |  | 84% | 0.44 | inactive | 0.56 | 12 | 60% |  | 610 |  | 11 |  |  |  |  |
| CN1CC[C@]23c4c5ccc(O)c4O[C@H]2[C@@H](O)C=C[C@H]3[C@H]1C5 [MORPHINE] |  |  |  |  |  |  |  |  |  |  |  |  |  |  |  |  | 4.73 |  |  |  |
| CC(=O)N1CC[C@@H](NC(=O)[C@@H](N)Cc2c(C)cc(O)cc2C)c2cc(Cc3ccccc3)ccc21 |  | 14 |  | 0.13 | inactive |  | 76% | 1.8 | 26% | 6 | 87 | 29% |  | > 1300 | 68 |  |  |  |  |  |
| Cc1cc(O)cc(C)c1C[C@H](N)C(=O)N[C@@H]1CCNc2ccc(Cc3cccc4ccccc34)cc21 |  |  |  |  |  |  | 93% |  | 15% |  |  |  |  |  |  |  |  |  |  |  |
| CC(=O)N1CC[C@@H](NC(=O)[C@@H](N)Cc2c(C)cc(O)cc2C)c2cc(Cc3ccc4ccccc4c3)ccc21 | >3 | 6 | Not Active | 0.04 |  | Not Active | 87% | 0.23 | inactive | 0.93 | 48 | inactive | Stable |  |  |  | 4.72 | Dose-dependent effect | 15.1 |  |
| Cc1cc(O)cc(C)c1C[C@H](N)C(=O)N[C@@H]1CCCc2ccc(Cc3ccccc3)cc21 |  |  | Not Active | 0.045 |  | Not Active | 64% | 4 |  | 2.9 | 19 |  |  |  |  | 14 |  |  |  |  |
| Cc1cc(O)cc(C)c1C[C@H](N)C(=O)N[C@@H]1CCNc2ccc(CC3Cc4ccccc4C3)cc21 |  | 26 |  |  | inactive | Not Active | 86% |  | inactive |  |  | 38% |  |  |  |  |  |  |  |  |
| CC(=O)N1CC[C@@H](NC(=O)[C@@H](N)Cc2c(C)cc(O)cc2C)c2cc(CC3CCc4ccccc43)ccc21 (mixture of isomers) |  |  | Not Active | 0.03 |  |  | 39% | 0.84 |  | 15 | 15 | 26% |  |  |  |  |  |  |  |  |
| Cc1cc(O)cc(C)c1C[C@H](N)C(=O)N[C@@H]1CCCc2ccc(CC3CCCCC3)cc21 |  | 117 | Not Active |  |  |  | inactive | 14 | inactive |  | 20 | 25% |  | 350 |  |  |  |  |  | Not Active |
